ChEMBL document CHEMBL4354797, “Novel Pyrazolo[4,3- d]pyrimidine as Potent and Orally Active Inducible Nitric Oxide Synthase (iNOS) Dimerization Inhibitor with Efficacy in Rheumatoid Arthritis Mouse Model” (J Med Chem, 2019)
Calls of active or inactive are those of the source. The rule behind the calls is not given here.

Columns and labels:
[1] = test system: RAW264.7; assay: Antiinflammatory activity in mouse RAW264.7 cells assessed as inhibition of LPS-induced NO production at 10 uM preincubated for 1 hr followed by LPS addition and measured after 24 hrs by Griess reagent-based assay relative to control; assay type: functional
Procedure, shortened: (§1)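 RAW 264.7 cells pretreated with compound for 1 h, then LPS 1 µg/mL for 24 h. Single-point inhibition at 10 µM. IC50 by regression of inhibition over several concentrations. At least three independent experiments.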

[2] = biological target: T1, Nitric oxide synthase, inducible (Mus musculus, UniProt P29477); assay: Inhibition of iNOS in LPS-stimulated mouse RAW 264.7 cells preincubated for 1 hr followed by LPS-stimulation and measured after 6 hrs by fluorescence based assay
T1 sequence (P29477 whole entry): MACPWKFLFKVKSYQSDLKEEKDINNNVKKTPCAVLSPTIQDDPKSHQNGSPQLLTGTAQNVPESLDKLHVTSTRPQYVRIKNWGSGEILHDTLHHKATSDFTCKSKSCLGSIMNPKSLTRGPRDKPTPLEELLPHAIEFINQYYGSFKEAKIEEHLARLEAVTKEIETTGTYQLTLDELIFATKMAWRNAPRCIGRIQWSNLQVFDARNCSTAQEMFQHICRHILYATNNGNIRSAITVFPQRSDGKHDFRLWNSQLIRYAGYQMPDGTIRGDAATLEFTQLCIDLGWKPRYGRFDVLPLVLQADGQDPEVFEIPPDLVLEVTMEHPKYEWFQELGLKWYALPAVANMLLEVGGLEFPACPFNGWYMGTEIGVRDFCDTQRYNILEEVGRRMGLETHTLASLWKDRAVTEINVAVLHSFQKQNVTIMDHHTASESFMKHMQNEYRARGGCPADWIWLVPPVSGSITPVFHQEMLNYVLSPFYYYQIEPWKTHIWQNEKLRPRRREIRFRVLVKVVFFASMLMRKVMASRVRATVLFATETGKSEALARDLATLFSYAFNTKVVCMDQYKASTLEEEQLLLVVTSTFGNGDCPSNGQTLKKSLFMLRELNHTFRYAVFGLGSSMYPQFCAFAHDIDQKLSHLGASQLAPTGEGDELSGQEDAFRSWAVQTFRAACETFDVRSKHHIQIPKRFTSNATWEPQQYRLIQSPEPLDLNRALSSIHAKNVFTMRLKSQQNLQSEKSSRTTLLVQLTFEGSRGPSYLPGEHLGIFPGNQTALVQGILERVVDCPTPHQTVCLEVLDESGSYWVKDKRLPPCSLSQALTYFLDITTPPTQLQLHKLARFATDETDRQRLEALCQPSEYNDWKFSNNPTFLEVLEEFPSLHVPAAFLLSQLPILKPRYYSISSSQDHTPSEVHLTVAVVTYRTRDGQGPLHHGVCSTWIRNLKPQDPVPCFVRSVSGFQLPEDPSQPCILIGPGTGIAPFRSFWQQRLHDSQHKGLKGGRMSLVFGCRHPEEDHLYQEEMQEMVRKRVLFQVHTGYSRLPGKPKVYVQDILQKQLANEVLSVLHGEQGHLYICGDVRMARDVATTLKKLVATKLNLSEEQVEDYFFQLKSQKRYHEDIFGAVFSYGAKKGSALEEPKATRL
Procedure, shortened: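 Inhibition calculated relative to LPS-stimulated and unstimulated controls. IC50 obtained by regression of inhibition rates at several concentrations. Indomethacin served as positive control.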

[3] = test system: RAW264.7; assay: Antiinflammatory activity in mouse RAW264.7 cells assessed as inhibition of LPS-induced NO production preincubated for 1 hr followed by LPS addition and measured after 24 hrs by Griess reagent-based assay; assay type: functional, cell-based; procedure, shortened: as §1
[4] = test system: RAW264.7; assay: Cytotoxicity against mouse RAW264.7 cells assessed as reduction in cell viability; assay type: cell-based
[5] = test system: RAW264.7; assay: Cytotoxicity against LPS-induced mouse RAW264.7 cells assessed as reduction in cell viability; assay type: cell-based
[6] = biological target: T2, Nitric oxide synthase, inducible (Mus musculus) (UniProt P29477); assay: Potency index, ratio of indomethacin IC50 to compound IC50 for inhibition of iNOS in LPS-stimulated mouse RAW264.7 cells; assay type: cell-based
T2 sequence (whole entry): T1 sequence (P29477 whole entry)

[7] = test system: RAW264.7; assay: Inhibition of iNOS expression in LPS-induced mouse RAW264.7 cells at 1 to 4 uM preincubated for 1 hr followed by LPS-stimulation by Western blot analysis; assay type: functional, cell-based
Procedure, shortened: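 RAW 264.7 cells pretreated with the indicated compound concentrations for 1 h, then LPS 1 µg/mL for 24 h. iNOS protein assessed by Western blot on 8% SDS-PAGE, with β-actin as loading control. At least three independent experiments, each in duplicate.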

[8] = biological target: T2, Nitric oxide synthase, inducible (Mus musculus); assay: Inhibition of iNOS dimerization in LPS-induced mouse RAW264.7 cells at 1 to 4 uM preincubated for 1 hr followed by LPS-stimulation and measured after 24 hrs by immunoblot analysis; assay type: cell-based
[9] = test system: Rattus norvegicus; assay: Antiarthritic activity in CFA-induced Sprague-Dawley rat arthritic model assessed as inhibition of hind paw swelling at 40 mg/kg, ig administered daily for 28 days starting from 14 days post-immunization and measured on day 30; assay type: functional, organism-based
Procedure, shortened: (§2)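 Rat adjuvant-induced arthritis. Test agent given intragastrically once daily from day 14 to 28 after adjuvant immunization (40 or 80 mg/kg). Aspirin 50 mg/kg intragastric was the positive control. Hind paw swelling and arthritis index measured every 3 days, with body weight tracked; day 30 also reported. n=5 per group, mean±s.d., Tukey's test.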

[10] = Toxicity in Sprague-Dawley rat model of CFA-induced arthritis assessed as reduction in body weight loss at 40 to 80 mg/kg, ig administered daily for 28 days starting from 14 days post-immunization and measured on day 30; assay type: organism-based; settings: in vivo, po; procedure, shortened: as §2
[11] = test system: Rattus norvegicus; assay: (§3) Antiarthritic activity in Sprague-Dawley rat model of arthritis assessed as decrease in CFA-induced synovial hyperplasia at 40 and 80 mg/kg, ig administered daily for 28 days starting from 14 days post-immunization and measured every 3 days by H and E staining based histopathological analysis; assay type: functional, organism-based
Procedure, shortened: (§4)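 Knee joints of adjuvant-arthritic rats were taken after intragastric dosing once daily, days 14–28 post-immunization (test agent 40 or 80 mg/kg; aspirin 50 mg/kg). Sections stained with H&E were scored by microscopy for synovial hyperplasia, inflammatory cell infiltration and bone/cartilage destruction, against normal and untreated arthritic rats.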

[12] = test system: Rattus norvegicus; assay: as §3, with “inhibition of” for “decrease in”, “inflammatory cell infiltration” for “synovial hyperplasia”; assay type: functional, organism-based; procedure, shortened: as §4
[13] = test system: Rattus norvegicus; assay: Antiarthritic activity in Sprague-Dawley rat model of arthritis assessed as inhibition of CFA-induced cartilage destruction at 80 mg/kg, ig administered daily for 28 days starting from 14 days post-immunization and measured every 3 days by H and E staining based histopathological analysis; assay type: functional, organism-based; procedure, shortened: as §4
[14] = test system: Rattus norvegicus; assay: Antiinflammatory activity in ig dosed CFA-induced Sprague-Dawley rat model of arthritis assessed as reduction in NO level in serum administered daily for 28 days starting from 14 days post-immunization; assay type: functional, organism-based
Procedure, shortened: (§5)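 Serum NO, TNF-α, IL-1β and IL-6 measured in adjuvant-arthritic rats given intragastric dosing once daily, days 14–28 after immunization (test agent 40 or 80 mg/kg; aspirin 50 mg/kg), compared with untreated arthritic and normal rats. n=5 per group, mean±s.d.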

[15] = test system: Rattus norvegicus; assay: Antiinflammatory activity in ig dosed CFA-induced Sprague-Dawley rat model of arthritis assessed as reduction in TNF-alpha level in serum administered daily for 28 days starting from 14 days post-immunization; assay type: functional, organism-based; procedure, shortened: as §5
[16] = test system: Rattus norvegicus; assay: Antiinflammatory activity in ig dosed CFA-induced Sprague-Dawley rat model of arthritis assessed as reduction in IL-1beta level in serum administered daily for 28 days starting from 14 days post-immunization; assay type: functional, organism-based; procedure, shortened: as §5
[17] = test system: Rattus norvegicus; assay: Antiinflammatory activity in ig dosed CFA-induced Sprague-Dawley rat model of arthritis assessed as reduction in IL-6 level in serum administered daily for 28 days starting from 14 days post-immunization; assay type: functional, organism-based; procedure, shortened: as §5
[18] = test system: Rattus norvegicus; assay: Antiarthritic activity in Sprague-Dawley rat model of arthritis assessed as effect on CFA-induced synovial hyperplasia at 50 mg/kg, ig administered daily for 28 days starting from 14 days post-immunization and measured every 3 days by H and E staining based histopathological analysis; assay type: functional, organism-based; procedure, shortened: as §4
[19] = test system: Rattus norvegicus; assay: Antiarthritic activity in Sprague-Dawley rat model of arthritis assessed as inhibition of CFA-induced inflammatory cell infiltration at 50 mg/kg, ig administered daily for 28 days starting from 14 days post-immunization and measured every 3 days by H and E staining based histopathological analysis; assay type: functional, organism-based; procedure, shortened: as §4
[20] = test system: Rattus norvegicus; assay: Antiarthritic activity in Sprague-Dawley rat model of arthritis assessed as inhibition of CFA-induced cartilage destruction at 50 mg/kg, ig administered daily for 28 days starting from 14 days post-immunization and measured every 3 days by H and E staining based histopathological analysis; assay type: functional, organism-based; procedure, shortened: as §4
[21] = test system: Rattus norvegicus; assay: Antiinflammatory activity in CFA-induced Sprague-Dawley rat model of arthritis assessed as reduction in NO level in serum at 50 mg/kg, ig administered daily for 28 days starting from 14 days post-immunization; assay type: functional, organism-based; procedure, shortened: as §5
[22] = test system: Rattus norvegicus; assay: Antiinflammatory activity in CFA-induced Sprague-Dawley rat model of arthritis assessed as reduction in TNF-alpha level in serum at 50 mg/kg, ig administered daily for 28 days starting from 14 days post-immunization; assay type: functional, organism-based; procedure, shortened: as §5
[23] = test system: Rattus norvegicus; assay: Antiinflammatory activity in CFA-induced Sprague-Dawley rat model of arthritis assessed as reduction in IL-1beta level in serum at 50 mg/kg, ig administered daily for 28 days starting from 14 days post-immunization; assay type: functional, organism-based; procedure, shortened: as §5
[24] = test system: Rattus norvegicus; assay: Antiinflammatory activity in CFA-induced Sprague-Dawley rat model of arthritis assessed as reduction in IL-6 level in serum at 50 mg/kg, ig administered daily for 28 days starting from 14 days post-immunization; assay type: functional, organism-based; procedure, shortened: as §5
[25] = test system: Rattus norvegicus; assay: Antiarthritic activity in CFA-induced Sprague-Dawley rat arthritic model assessed as inhibition of hind paw swelling at 50 mg/kg, ig administered daily for 28 days starting from 14 days post-immunization and measured on day 30; assay type: functional, organism-based; procedure, shortened: as §2
[26] = Mus musculus, RAW264.7, read-out: IC50

Structure (SMILES)	inhibition at 10 µM [1]	IC50 ([2]; read-out: IC50)	IC50 [3, 26]	IC50 [4]	IC50 [5]	also measured
CCCc1nn(C)c2c(NC(C)C)nc(/C=C/c3cc(OC)c(OC)c(OC)c3)nc12	90.4%	1.12 µM	3.17 µM	> 50 µM	> 50 µM	Ratio IC50 [6]: 22; inhibition [7]: inactive; inhibition [8]: Active; inhibition [9]: Active; Activity [10]: Non-Toxic; Activity [11]: Active; Activity [12]: Active; Activity [13]: Active; Activity [14]: Dose-dependent effect; Activity [15]: Dose-dependent effect; Activity [16]: Dose-dependent effect; Activity [17]: Dose-dependent effect
CC(=O)Oc1ccccc1C(=O)O						Activity [18]: Active; Activity [19]: Active; Activity [20]: Active; Activity [21]: Active; Activity [22]: Active; Activity [23]: Active; Activity [24]: Active; Activity [25]: Active
CCCc1nn(C)c2c(N3CCCC3)nc(-c3cc(OC)c(OC)c(OC)c3)nc12	3.1%			> 50 µM	> 50 µM	IC50 [2]: Not Active; IC50 ([3]; raw264.7): Not Active
CCCc1nn(C)c2c(NCC(C)C)nc(/C=C/c3ccccc3)nc12	33.3%	5.31 µM	22.1 µM	> 50 µM	> 50 µM	
CCCc1nn(C)c2c(Nc3ccccc3)nc(/C=C/c3ccccc3)nc12	4.9%			> 50 µM	> 50 µM	IC50 [2]: Not Active; IC50 ([3]; raw264.7): Not Active
CCCc1nn(C)c2c(NC(C)C)nc(/C=C/c3ccccc3)nc12	53.9%	8.46 µM	12.2 µM	> 50 µM	> 50 µM	
CCCc1nn(C)c2c(NCc3ccc(Cl)cc3)nc(/C=C/c3ccco3)nc12	56.4%	4.25 µM	9.26 µM	> 50 µM	> 50 µM	
CCCc1nn(C)c2c(NCCc3ccc(Cl)cc3)nc(/C=C/c3ccco3)nc12	79.2%	2.6 µM	6.04 µM	> 50 µM	> 50 µM	
CCCc1nn(C)c2c(N3CCC(O)CC3)nc(/C=C/c3cc(OC)c(OC)c(OC)c3)nc12	45.3%	5.23 µM	13.7 µM	> 50 µM	> 50 µM	
COc1ccc2c(c1)c(CC(=O)O)c(C)n2C(=O)c1ccc(Cl)cc1 [INDOMETHACIN]	59.2%	24.9 µM		> 50 µM	> 50 µM	
CCCc1nn(C)c2c(NC(C)C)nc(-c3cc(OC)c(OC)c(OC)c3)nc12	51.9%	7.26 µM	10.8 µM	> 50 µM	> 50 µM	
CCCc1nn(C)c2c(Nc3ccc(C(=O)O)cc3)nc(-c3cc(OC)c(OC)c(OC)c3)nc12	44.9%	10.2 µM	15.8 µM	> 50 µM	> 50 µM	
